The text below walks through data of PubChem BioAssay.

Calls of active or inactive are those of the source.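 How the source made its calls: active means current rise at least 3 SD above the untreated control mean in each of two repeat wells; inactive means the rest.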

The target of the assay is Potassium voltage-gated channel subfamily KQT member 1 (Homo sapiens) (UniProt P51787). Kind of assay: KCNQ1 activators by electrophysiology – IonWorks patch clamp, KCNQ1-CHO cells, orthogonal assay for KCNQ1 potentiator project, confirmation (AID 493184).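 On current potentiation: percent change of the same well's current before compound addition so 0% = no change.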 Conditions: automated patch clamp current, at 10 µM; hits give high values. A digest of the protocol: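 Assay system – CHO cells carrying KCNQ1 · Medium – pH 7.4 external bath · Probe or stimulus – depolarizing pulse to +40 mV from -90 mV · Compound dosing – one dose, 10 µM final · Measured by – automated perforated-patch electrophysiology · Measure – % potentiation of steady-state current relative to pre-compound · Repeats – two replicates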
Potassium voltage-gated channel subfamily KQT member 1 (Homo sapiens), sequence (P51787 whole entry, looked up): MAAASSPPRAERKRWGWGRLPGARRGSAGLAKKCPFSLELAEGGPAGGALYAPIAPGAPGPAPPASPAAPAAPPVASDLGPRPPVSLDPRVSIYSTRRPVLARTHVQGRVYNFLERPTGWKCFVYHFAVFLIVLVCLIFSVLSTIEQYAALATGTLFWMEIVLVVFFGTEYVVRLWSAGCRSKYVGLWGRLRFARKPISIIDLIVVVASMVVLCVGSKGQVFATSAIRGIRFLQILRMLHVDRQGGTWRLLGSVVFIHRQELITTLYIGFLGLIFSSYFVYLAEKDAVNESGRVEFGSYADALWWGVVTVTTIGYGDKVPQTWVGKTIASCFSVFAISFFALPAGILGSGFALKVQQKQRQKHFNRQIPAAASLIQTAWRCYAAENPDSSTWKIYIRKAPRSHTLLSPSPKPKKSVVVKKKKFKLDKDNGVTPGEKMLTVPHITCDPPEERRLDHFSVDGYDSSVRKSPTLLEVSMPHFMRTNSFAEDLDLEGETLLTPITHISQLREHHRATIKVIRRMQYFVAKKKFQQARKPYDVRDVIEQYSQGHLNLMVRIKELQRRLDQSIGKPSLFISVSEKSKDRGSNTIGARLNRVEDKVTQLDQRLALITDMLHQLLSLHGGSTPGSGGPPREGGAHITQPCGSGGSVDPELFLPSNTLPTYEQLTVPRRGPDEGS
(Patch clamp records ionic current or voltage across a cell membrane.)
For `Cc1cc(C)n(CC(=O)N2CCCC(N3CCN(c4ccccc4C)CC3)C2)n1` (stereo not given), the outcome was inactive. Still for that read-out and setting: for `Cn1c(=O)c2c3c(sc2n2c(SCC(N)=O)nnc12)CC(C(C)(C)C)CC3` (stereo not given) the value was “inactive”; for `CN(Cc1cn[nH]c1-c1ccc2c(c1)OCO2)C1CCOCC1`, “inactive”; for `C=CCn1c(-c2cc(-c3ccc(C)cc3)nc3ccccc23)n[nH]c1=S`, “inactive”. With `COc1ccc(C(=O)CC(=O)C(=O)Nc2ccc(C)c(Cl)c2)cc1`, the result was inactive. The same measure, in the same setting: the same measure for `CN1C(=O)C2(Oc3ccccc3C3CC(c4ccccc4)=NN32)c2ccccc21` (stereo not given): “inactive”; for `C/C(=N\NC(=O)c1cccc(F)c1)c1ccc(Br)s1`: “inactive”. On to `O=C(NC(=S)Nc1ccccc1N1CCCC1)c1ccccc1Br`, for which the outcome was inactive. Same read-out and setting: for `CCOc1ccc(NC(=O)CN(C)C(=O)c2c(-c3c(F)cccc3Cl)noc2C)cc1OCC` the value was “inactive”. Same read-out and setting: the same measure for `COc1cc(-c2nnc(COC(=O)c3cccn3C)o2)cc(OC)c1OC`: “inactive”; for `COc1cccc(C2=NOC(C(=O)NCc3cccs3)C2)c1` (stereo not given): “inactive”. `Cc1ccc(-c2cc(-c3n[nH]c(=S)o3)c3ccccc3n2)cc1`: the current potentiation is 18.8% (active).

For the compound `COc1ccccc1-c1cc(C(=O)Nc2cccnc2)no1`, the result was inactive. Consider `Nc1nc(C23CC4CC(CC(C4)C2)C3)cs1`, for which the outcome was inactive.

On to `CC(C)NC(=O)C1CCN(c2ccc(S(=O)(=O)N3CCOCC3)cc2Cl)CC1`, for which the result was inactive. For the compound `COC(=O)c1ccc(NC(=S)NC(=O)c2c(Cl)cnn2C)cc1`, the outcome was inactive. For `Cc1ccc(O)c(C(=O)CC(=O)c2cccc(F)c2)c1`, the result was inactive. With `Cc1ccc(C)c(NC(=S)NC(=O)c2cncc(Br)c2)c1`, the result was inactive. For `Cc1cccc2sc(N(CCCN(C)C)C(=O)CCS(=O)(=O)c3ccccc3)nc12`, the outcome was inactive. Turning to `O=C(Nc1cccc(S(=O)(=O)NC2=NCCC2)c1)c1c(F)cccc1Cl`, the result was inactive.
